Converted amounts (≈) assume the structure as drawn.
Legend:
Assay type in all cases: functional
[1] = test system: Staphylococcus epidermidis; assay: Antibacterial activity against Staphylococcus epidermidis CIP 53.124 assessed as bacterial growth inhibition incubated for 24 hrs by optical density based microplate reader analysis
Method in brief: (§1)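 Broth microdilution in LB per CLSI, in triplicate; compounds dissolved in DMSO (stock 5 mg/mL; gentamicin stock 10 mg/mL as positive control), serially diluted 1:2. Wells inoculated with 10⁶ CFU/mL, incubated 24 h at 37 °C, with solvent as negative control. OD 630 nm read before and after incubation; MIC taken as the lowest-concentration clear well. Wells also plated on LB agar for 24 h at 37 °C.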

Escherichia coli = assay: Antibacterial activity against […] Escherichia coli CIP 54.8 assessed as bacterial growth inhibition incubated for 24 hrs by optical density based microplate reader analysis
Method in brief: (§2)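 Broth microdilution per CLSI, in triplicate: compounds as 5 mg/mL DMSO stocks (gentamicin 10 mg/mL stock as positive control), serially diluted 1:2 in LB. Wells inoculated with 10⁶ CFU/mL, 24 h at 37 °C, solvent-only negative control. OD630 read before and after incubation. MIC taken as the lowest-concentration clear well, i.e. no visible growth.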

Huh-7 = assay: Cytotoxicity against human Huh-7 cells assessed as cell growth inhibition measured after 24 hrs by MTS assay
Method in brief: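 Huh-7 cells (DMEM with glutaMAX-I, 10% FBS, 37 °C, 5% CO₂), 6×10^4 per well, allowed 16 h before 24 h exposure to increasing compound concentrations (DMSO stocks 100 mM). Viability by MTS, formazan absorbance at 490 nm; CC50 derived. Mean ± SEM of 3 experiments.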

Staphylococcus aureus [2] = assay: Antibacterial activity against methicillin resistant Staphylococcus aureus DSM 13661 assessed as bacterial growth inhibition incubated for 24 hrs by optical density based microplate reader analysis; method in brief: as §2
Staphylococcus aureus [3] = assay: Antibacterial activity against Staphylococcus aureus CIP 53.156 assessed as bacterial growth inhibition incubated for 24 hrs by optical density based microplate reader analysis; method in brief: as §1
Pseudomonas aeruginosa = assay: Antibacterial activity against Pseudomonas aeruginosa CIP A22 assessed as bacterial growth inhibition incubated for 24 hrs by optical density based microplate reader analysis; method in brief: as §1

Row | Compound | MIC [1] [µg/mL] | MIC (Escherichia coli) [µg/mL] | CC50 (Huh-7) [µM] | MIC (Staphylococcus aureus [2]) [µg/mL] | MIC (Staphylococcus aureus [3]) [µg/mL] | MIC (Pseudomonas aeruginosa) [µg/mL]
1 | C=C(C=O)[C@H]1CC=C2[C@H](OC(=O)/C(C)=C/CCCCCCC)CC[C@H](C(=O)O)[C@@]2(C)C1 | 1.56 (≈ 3.62 µM) | > 50 | 48.1 | 1.56 (≈ 3.62 µM) | 0.39 (≈ 0.906 µM) | > 50
2 | GENTAMICIN | > 250 | 3.91 |  | 250 | 3.91 | 1.95
3 | C=C(C=O)[C@H]1CC=C2[C@H](OC(=O)/C(C)=C/C=C/CCCCC)CC[C@H](C(=O)O)[C@@]2(C)C1 | 3.1 (≈ 7.23 µM) | > 50 | 184 | 3.1 (≈ 7.23 µM) | 1.56 (≈ 3.64 µM) | > 50

— ChEMBL document CHEMBL5252608, “Eremoxylarins D-J, Antibacterial Eremophilane Sesquiterpenes Discovered from an Endolichenic Strain of Xylaria hypoxylon” (J Nat Prod, 2023)
